Data set [1] is described as follows: Pharmacokinetics of saponins in rat plasma after oral gavage of raw. The note with it: for AUC0–t: SD rats, oral administration of SPN extract 1.0 g/kg; for AUC(0-t) / AUC(0-inf) / Cmax / Tmax / half-life: male, Sprague-Dawley, rat, plasma, po, 1 g/kg, oral gavage of raw P. notoginseng aqueous extract 1 g/kg, n = 6, mean ± SD; for AUC(0-t): AUC0–t; for AUC(0-t) / AUC(0-inf) / Cmax / Tmax: male SD rats; for AUC(0-inf): AUC0–∞; for half-life: t1/2, male SD rats; for time in which the maximum plasma concentration was achieved: after oral administration of RPN or SPN aqueous extract. Format: in vivo, Sprague–Dawley rats. In short, it runs like this: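 Male SD rats (200–250 g, n = 6/group) were acclimatised for 7 d and fasted overnight with water. They received a single oral gavage of aqueous extract at 1 g/kg (5 mL/kg). Heparinized orbital blood was taken pre-dose and at 5 min to 48 h, then centrifuged and stored at −40 °C. Plasma was methanol-precipitated with theophylline internal standard and analysed by MRM. Cmax and Tmax were read directly; AUC and t1/2 were non-compartmental; results are mean ± SD.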

The conditions of data set [2]: ref Ma et al. [2021]; cited from earlier work.

Molecules are shown by their SMILES. Bounds are passed on as bounds.

The AUC(0-t) is the area under the concentration-time curve up to a stated or last time point. The AUC(0-inf) is the area under the concentration-time curve extrapolated to infinity. Higher therefore signals high exposure. What is called Cmax is the peak of the concentration-time curve. Broadly, the Tmax is the time at which the peak concentration occurs. Broadly, the half-life is the time needed for the level to fall by half in the phase considered. In general, bioavailability refers to the share of a dose that reaches the circulation, judged against a reference dose that is usually intravenous.

`CC(C)=CCC[C@](C)(O[C@@H]1O[C@H](CO)[C@@H](O)[C@H](O)[C@H]1O)[C@H]1CC[C@]2(C)[C@@H]1[C@H](O)C[C@@H]1[C@@]3(C)CC[C@H](O[C@@H]4O[C@H](CO)[C@@H](O)[C@H](O)[C@H]4O[C@@H]4O[C@H](CO)[C@@H](O)[C@H](O)[C@H]4O)C(C)(C)[C@@H]3CC[C@]12C` [Rd, ginsenoside Rd]: in data set [1], the “AUC0–t” value came to 1396.89 ± 595.14 ng/h/mL, the AUC(0-t) was found to be 3630 ± 569 ng·h/mL, the AUC(0-inf) was 4170 ± 733 ng·h/mL and the Cmax turned out to be 164 ± 28.8 ng/mL. Moreover, in data set [1], the time to peak (Tmax) was 8.67 ± 2.73 h and the half-life is 13.9 ± 1.71 h.
`CC(C)=CC/C=C(\C)[C@H]1CC[C@]2(C)[C@@H]1[C@H](O)C[C@@H]1[C@@]3(C)CC[C@H](O[C@@H]4O[C@H](CO)[C@@H](O)[C@H](O)[C@H]4O[C@@H]4O[C@H](CO)[C@@H](O)[C@H](O)[C@H]4O)C(C)(C)[C@@H]3CC[C@]12C` [Rg5, ginsenoside Rg5]: the bioavailability in data set [2] is reported as 0.67%. The “detection in rat plasma” value in data set [1] (after oral administration of P. notoginseng extracts, rats, listed as GRg5) is “could not be detected”.
`CC(C)=CCC[C@](C)(O[C@@H]1O[C@H](CO)[C@@H](O)[C@H](O)[C@H]1O)[C@H]1CC[C@]2(C)[C@@H]1[C@H](O)C[C@@H]1[C@@]3(C)CC[C@H](O)C(C)(C)[C@@H]3[C@@H](O[C@@H]3O[C@H](CO)[C@@H](O)[C@H](O)[C@H]3O[C@@H]3O[C@@H](C)[C@H](O)[C@@H](O)[C@H]3O)C[C@]12C` [Re, ginsenoside Re]: in data set [1] (rats), the “time in which the maximum plasma concentration was achieved” value was at most 1.63 h. Besides, in data set [1], the area under the curve AUC(0-t) was determined as 87.7 ± 20.7 ng·h/mL, the AUC(0-inf) worked out at 91.7 ± 19.7 ng·h/mL, the peak concentration (Cmax) turned out to be 28.1 ± 13.1 ng/mL and the time of peak concentration (Tmax) was found to be 1.24 ± 0.49 h. Further, the half-life in data set [1] is 3.16 ± 1.73 h. Also, the “AUC0–t and Cmax, steamed versus raw group” value in data set [1] (oral dose of raw and steamed P. notoginseng aqueous extracts, rats) was “no significantly difference”.
As to `CC(C)=CCC[C@](C)(O[C@@H]1O[C@H](CO[C@@H]2O[C@H](CO)[C@@H](O)[C@H](O)[C@H]2O)[C@@H](O)[C@H](O)[C@H]1O)[C@H]1CC[C@]2(C)[C@@H]1[C@H](O)C[C@@H]1[C@@]3(C)CC[C@H](O[C@@H]4O[C@H](CO)[C@@H](O)[C@H](O)[C@H]4O[C@@H]4O[C@H](CO)[C@@H](O)[C@H](O)[C@H]4O)C(C)(C)[C@@H]3CC[C@]12C` [Rb1, ginsenoside Rb1], in data set [1], the “AUC0–t” value came to 5094.06 ± 1453.14 ng/h/mL, the AUC(0-t) was found to be 15100 ± 2380 ng·h/mL, the AUC(0-inf) worked out at 15200 ± 2440 ng·h/mL and the highest level (Cmax) was 997 ± 144 ng/mL. Also, in data set [1], the Tmax was determined as 8.67 ± 1.63 h and the half-life was 9.58 ± 1.11 h.
In the case of `CC(C)=CCC[C@](C)(O[C@@H]1O[C@H](CO)[C@@H](O)[C@H](O)[C@H]1O)[C@H]1CC[C@]2(C)[C@@H]1[C@H](O)C[C@@H]1[C@@]3(C)CC[C@H](O)C(C)(C)[C@@H]3[C@@H](O[C@@H]3O[C@H](CO)[C@@H](O)[C@H](O)[C@H]3O)C[C@]12C` [Rg1, ginsenoside Rg1], in data set [1], the “AUC0–t” value is on record as 176.63 ± 42.49 ng/h/mL, the area under the curve AUC(0-t) amounted to 808 ± 382 ng·h/mL, the AUC(0-inf) was 861 ± 355 ng·h/mL and the peak level (Cmax) was 66.7 ± 32.8 ng/mL. Moreover, in data set [1], the time of peak concentration (Tmax) amounted to 9.33 ± 2.07 h and the half-life is 7.92 ± 6.73 h. Also, in data set [1] (rats), the “time in which the maximum plasma concentration was achieved” value is given as at most 9.33 h.

The values are drawn from paper PMC8172216 (Pharmaceutical Biology, 2021).
